According to ChEMBL document CHEMBL3102846 (Eur J Med Chem, 2014):
Calls of active or inactive are those of the source. The rule behind the calls is not given here.

Columns and labels:
[1] = Inhibition of Wnt3A/beta-catenin signaling in HEK293 cells at 5 uM after 24 hrs by firefly/renilla dual luciferase reporter gene assay relative to vehicle-treated control; type: cell-based; parameters: scale not given: the % may be the effect or the level left; conditions: Homo sapiens
Outline: (§1)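 HEK293T cells were co-transfected with TOPglow (or FOPglow) plus pCMV Renilla. At 20 h they were reseeded at 18×10^3/well and treated for 24 h with Wnt-3A conditioned medium (from L-Wnt-3A cells) plus analogs (0.01–20 µM; DMSO ≤0.1%). Firefly/Renilla dual-luciferase ratios were expressed as % of DMSO under Wnt-3A. EC50 was taken from sigmoidal concentration–response fits; three independent experiments.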

[2] = Inhibition of Wnt3A/beta-catenin signaling in HEK293 cells at 1 uM after 24 hrs by firefly/renilla dual luciferase reporter gene assay relative to vehicle-treated control; type: cell-based; parameters: scale not given: the % may be the effect or the level left; conditions: Homo sapiens; outline: as §1
[3] = Inhibition of Wnt3A/beta-catenin signaling in human U2OS cells assessed as reduction in nuclear beta-catenin accumulation at 5 uM after 24 hrs by Western blot analysis; type: cell-based
Outline: (§2)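 U2OS cells were pretreated with analogs for 24 h, and cytoplasmic and nuclear fractions were prepared for β-catenin immunoblotting. α-Tubulin (cytoplasmic) and lamin A/C (nuclear) were loading references. Bands were quantified by densitometry and expressed as % of DMSO-treated cells, with at least triplicate experiments.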

[4] = Inhibition of Wnt3A/beta-catenin signaling in human U2OS cells assessed as effect on cytoplasmic beta-catenin level at 5 uM after 24 hrs by Western blot analysis; type: cell-based; outline: as §2
[5] = Inhibition of Wnt3A/beta-catenin signaling-mediated Tcf4 transcriptional activity in human U2OS cells at 5 uM after 24 hrs by FOPglow reporter gene assay; type: cell-based
Outline: (§3)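 U2OS cells (1.0×10^5/well, 90–95% confluent) were co-transfected with TOPglow or FOPglow (0.3 µg) plus pCMV Renilla. At 20 h they were treated for 24 h with Wnt-3A conditioned medium and analogs. Firefly luciferase was normalized to Renilla and expressed as % of DMSO-treated samples; mean ± S.E.M of three independent experiments.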

[6] = Inhibition of Wnt3A/beta-catenin signaling in HEK293 cells after 24 hrs by firefly/renilla dual luciferase reporter gene assay relative to curcumin; type: cell-based; conditions: Homo sapiens
Outline: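 EC50s came from the HEK293T TOPglow/Renilla dual-luciferase assay with Wnt-3A conditioned medium and 24 h compound exposure (0.01–20 µM), using sigmoidal fits; three independent experiments.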

[7] = Inhibition of Wnt3A/beta-catenin signaling in HEK293 cells after 24 hrs by firefly/renilla dual luciferase reporter gene assay; type: cell-based; conditions: Homo sapiens, HEK293, 24 h; outline: as §1
[8] = Inhibition of Wnt3A/beta-catenin signaling in HEK293 cells at 10 uM after 24 hrs by firefly/renilla dual luciferase reporter gene assay relative to vehicle-treated control; type: cell-based; parameters: scale not given: the % may be the effect or the level left; conditions: Homo sapiens; outline: as §1
[9] = system: HEK293T (human); test: Cytotoxicity against human HEK293T cells at dual luciferase reporter gene assay EC50 after 24 hrs by MTS assay
[10] = Inhibition of Wnt3A/beta-catenin signaling-mediated Tcf4 transcriptional activity in human HEK293T cells at dual luciferase reporter gene assay EC50 after 24 hrs by FOPglow reporter gene assay; parameters: scale not given: the % may be the effect or the level left
[11] = system: U2OS; test: Antiinvasive activity in human U2OS cells at 5 uM after 24 hrs by matrigel assay; type: functional
Outline: (§4)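 U2OS osteosarcoma cells were pretreated with analogs for 24 h, and viability was confirmed by trypan blue. Cells were then seeded at 1.5×10^5 in serum-free medium onto inserts precoated with 30 µg Matrigel (8 µm pore), with McCoy's 5A plus 15% FBS below as chemoattractant. After 48 h of invasion, cells were fixed in 70% ethanol, stained with 0.2% crystal violet, and counted in ten random fields at 200×. Values are % of DMSO control; n=3.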

[12] = Inhibition of Wnt3A/beta-catenin signaling-mediated Tcf4 transcriptional activity in human U2OS cells at 20 uM after 24 hrs by FOPglow reporter gene assay; type: cell-based; outline: as §3
[13] = Inhibition of Wnt3A/beta-catenin signaling-mediated Tcf4 transcriptional activity in human U2OS cells at 10 uM after 24 hrs by FOPglow reporter gene assay; type: cell-based; outline: as §3
[14] = Inhibition of Wnt3A/beta-catenin signaling in HEK293 cells at 20 uM after 24 hrs by firefly/renilla dual luciferase reporter gene assay relative to vehicle-treated control; type: cell-based; parameters: scale not given: the % may be the effect or the level left; conditions: Homo sapiens; outline: as §1
[15] = system: U2OS; test: Downregulation of MMP9 protein expression in human U2OS cells at 1 to 5 uM after 24 hrs by Western blot analysis; type: functional, cell-based
Outline: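 U2OS cells were exposed to analogs or DMSO vehicle for 24 h, then total protein was collected and MMP-9 immunoblotted. Blots were repeated at least in triplicate.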

[16] = system: U2OS; test: Antiinvasive activity in human U2OS cells at 1 uM after 24 hrs by matrigel assay; type: functional; outline: as §4
[17] = Inhibition of Wnt3A/beta-catenin signaling-mediated Tcf4 transcriptional activity in human U2OS cells at 1 uM after 24 hrs by FOPglow reporter gene assay; type: cell-based; outline: as §3

Structure (SMILES)	EC50 [7] [nM]	activity [1] [%]	activity [2] [%]	inhibition [3]	inhibition [4]	inhibition [5] [%]	fold change (FC) [6]	activity [8] [%]	Activity [9] [%]	activity [10] [%]	Activity [11] [%]	inhibition [12] [%]	inhibition [13] [%]	activity [14] [%]	activity [15]	Activity [16] [%]	inhibition [17] [%]
COc1ccc(/C=C/C(=O)/C=C/c2ccc(OC)c(O)c2)cc1O	1800	38.8	82.5	inactive	inactive	49.4	11.2	34.4	86.6	105	–	–	–	–	–	–	–
COc1cc(/C=C/C(=O)CC(=O)/C=C/c2ccc(O)c(OC)c2)ccc1O [CURCUMIN]	20700	98.2	99.4	–	–	–	–	82.5	–	89.3	29	59.4	27.1	62.8	–	–	–
O=C(/C=C/c1ccc(O)cc1)/C=C/c1ccc(O)cc1	3200	51.3	62.3	Active	inactive	–	6.5	52	–	100	76.2	–	–	37.8	Active	34.8	25.7

Now those with a lower EC50 [7], led by results:

EC50 [7] [nM]	Structure (SMILES)	activity [1] [%]	activity [2] [%]	inhibition [3]	inhibition [4]	inhibition [5] [%]	fold change (FC) [6]	activity [8] [%]	Activity [9] [%]	activity [10] [%]	Activity [11] [%]	inhibition [12] [%]	inhibition [13] [%]	activity [14] [%]	activity [15]	Activity [16] [%]	inhibition [17] [%]
400	O=C1/C(=C/c2ccc(O)cc2)CC/C1=C\c1ccc(O)cc1	28.3	34.3	Active	inactive	–	50.5	19.6	81.4	101	72.8	–	–	8	Active	34.8	25.7
300	COc1ccc(/C=C2\CCC/C(=C\c3ccc(OC)c(O)c3)C2=O)cc1O	27.7	37.3	Active	inactive	–	59.7	24.7	91.6	93.8	81.6	–	–	21.4	Active	34.8	25.7
